Source: ChEMBL document CHEMBL3045304, “Sesquiterpene lactones with potential use as natural herbicide models. 2. guaianolides” (2000)
Calls of active or inactive are those of the source. The rule behind the calls is not given here.

Tested on: Lepidium sativum
Assay: Inhibition of hypocotyl length of Lepidium sativum at 0.1 mM or 1 mM after 4 days relative to untreated control

**Q.** For C=C1CC[C@H]2[C@H](C)C(=O)O[C@@H]2[C@@]2(O)C(=C)[C@H](O)C[C@@]12O, which “inhibition (INH)” value is on record?
**A.** <20%

Tested on: Solanum lycopersicum
Assay: Inhibition of germination of Solanum lycopersicum cv. Tres Cantos (tomato) at 0.1 mM or 1 mM after 5 days relative to untreated control
Type: functional
In short: (§1)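 Lettuce and tomato seeds, 25 per dish on filter paper, received 5 mL test solution. Incubation was 5 days in the dark at 25 °C, with four replicates per concentration. Solutions were made at 10^-3 or 10^-4 M in 10 mM MES, diluted serially, and adjusted to pH 6.0. Parallel controls were run. Results are % difference from control.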

**Q.** Which inhibition does the source give for C=C1CC[C@H]2[C@H](C)C(=O)O[C@@H]2[C@@]2(O)C(=C)[C@H](O)C[C@@]12O here?
**A.** inactive

Tested on: Lactuca sativa
Assay: Inhibition of root length of Lactuca sativa cv. Roman (lettuce) at 0.1 mM or 1 mM after 5 days relative to untreated control
Type: functional
In short: as §1

**Q.** How did the “inhibition (INH)” value turn out when C=C1CC[C@H]2[C@H](C)C(=O)O[C@@H]2[C@@]2(O)C(=C)[C@H](O)C[C@@]12O was run?
**A.** >40%

Tested on: Lepidium sativum
Assay: Inhibition of root length of Lepidium sativum at 0.1 mM or 1 mM after 4 days relative to untreated control

**Q.** With C=C1CC[C@H]2[C@H](C)C(=O)O[C@@H]2[C@@]2(O)C(=C)[C@H](O)C[C@@]12O as the molecule, how does the “inhibition (INH)” value read?
**A.** <20%

Tested on: Triticum aestivum
Assay: Inhibition of germination of Triticum aestivum cv. Cortex (wheat) at 0.1 mM or 1 mM after 5 days relative to untreated control
Type: functional
In short: (§2)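 Wheat: 10 seeds per dish on filter paper with 5 mL test solution, 5 days in the dark at 25 °C, 10 replicates per concentration. Stock test solutions were 10^-3 or 10^-4 M in 10 mM MES, with lower levels made by dilution, all at pH 6.0. Parallel controls were run. Output is % difference from control.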

**Q.** For C=C1CC[C@H]2[C@H](C)C(=O)O[C@@H]2[C@@]2(O)C(=C)[C@H](O)C[C@@]12O, which inhibition is on record?
**A.** inactive

Tested on: Allium cepa
Assay: Inhibition of hypocotyl length of Allium cepa cv. Valenciana (onion) at 0.1 mM or 1 mM after 7 days relative to untreated control

**Q.** With C=C1CC[C@H]2[C@H](C)C(=O)O[C@@H]2[C@@]2(O)C(=C)[C@H](O)C[C@@]12O as the molecule, how does the inhibition read?
**A.** inactive

Tested on: Triticum aestivum
Assay: Stimulation of root length of Triticum aestivum cv. Cortex (wheat) at 0.1 mM or 1 mM after 5 days relative to untreated control
Type: functional
In short: as §2

**Q.** C=C1CC[C@H]2[C@H](C)C(=O)O[C@@H]2[C@@]2(O)C(=C)[C@H](O)C[C@@]12O was tested. Which Activity did it give?
**A.** inactive

Tested on: Lepidium sativum
Assay: Stimulation of root length of Lepidium sativum at 0.1 mM or 1 mM after 5 days relative to untreated control
Type: functional

**Q.** How did the Activity turn out when C=C1CC[C@H]2[C@H](C)C(=O)O[C@@H]2[C@@]2(O)C(=C)[C@H](O)C[C@@]12O was run?
**A.** <20%

Tested on: Triticum aestivum
Assay: Stimulation of germination of Triticum aestivum cv. Cortex (wheat) at 0.1 mM or 1 mM after 5 days relative to untreated control
Type: functional
In short: as §2

**Q.** Which Activity does the source give for C=C1CC[C@H]2[C@H](C)C(=O)O[C@@H]2[C@@]2(O)C(=C)[C@H](O)C[C@@]12O here?
**A.** inactive

Tested on: Lactuca sativa
Assay: Inhibition of hypocotyl length of Lactuca sativa cv. Roman (lettuce) at 0.1 mM or 1 mM after 5 days relative to untreated control
Type: functional
In short: as §1

**Q.** Which “inhibition (INH)” value does the source give for C=C1CC[C@H]2[C@H](C)C(=O)O[C@@H]2[C@@]2(O)C(=C)[C@H](O)C[C@@]12O here?
**A.** >40%

Tested on: Triticum aestivum
Assay: Inhibition of root length of Triticum aestivum cv. Cortex (wheat) at 0.1 mM or 1 mM after 5 days relative to untreated control
Type: functional
In short: as §2

**Q.** C=C1CC[C@H]2[C@H](C)C(=O)O[C@@H]2[C@@]2(O)C(=C)[C@H](O)C[C@@]12O was tested. Which inhibition did it give?
**A.** inactive

Tested on: Allium cepa
Assay: Inhibition of germination of Allium cepa cv. Valenciana (onion) at 0.1 mM or 1 mM after 5 days relative to untreated control
Type: functional

**Q.** For C=C1CC[C@H]2[C@H](C)C(=O)O[C@@H]2[C@@]2(O)C(=C)[C@H](O)C[C@@]12O, which inhibition is on record?
**A.** inactive

Tested on: Allium cepa
Assay: Inhibition of root length of Allium cepa cv. Valenciana (onion) at 0.1 mM or 1 mM after 5 days relative to untreated control
Type: functional

**Q.** How did the inhibition turn out when C=C1CC[C@H]2[C@H](C)C(=O)O[C@@H]2[C@@]2(O)C(=C)[C@H](O)C[C@@]12O was run?
**A.** inactive

Tested on: Lactuca sativa
Assay: Stimulation of root length of Lactuca sativa cv. Roman (lettuce) at 0.1 mM or 1 mM after 5 days relative to untreated control
Type: functional
In short: as §1

**Q.** For C=C1CC[C@H]2[C@H](C)C(=O)O[C@@H]2[C@@]2(O)C(=C)[C@H](O)C[C@@]12O, which Activity is on record?
**A.** >40%

Tested on: Allium cepa
Assay: Stimulation of hypocotyl length of Allium cepa cv. Valenciana (onion) at 0.1 mM or 1 mM after 7 days relative to untreated control

**Q.** For C=C1CC[C@H]2[C@H](C)C(=O)O[C@@H]2[C@@]2(O)C(=C)[C@H](O)C[C@@]12O, which Activity is on record?
**A.** inactive

Tested on: Solanum lycopersicum
Assay: Inhibition of root length of Solanum lycopersicum cv. Tres Cantos (tomato) at 0.1 mM or 1 mM after 5 days relative to untreated control
Type: functional
In short: as §1

**Q.** How did the inhibition turn out when C=C1CC[C@H]2[C@H](C)C(=O)O[C@@H]2[C@@]2(O)C(=C)[C@H](O)C[C@@]12O was run?
**A.** inactive

Tested on: Solanum lycopersicum
Assay: Stimulation of germination of Solanum lycopersicum cv. Tres Cantos (tomato) at 0.1 mM or 1 mM after 5 days relative to untreated control
Type: functional
In short: as §1

**Q.** For C=C1CC[C@H]2[C@H](C)C(=O)O[C@@H]2[C@@]2(O)C(=C)[C@H](O)C[C@@]12O, which Activity is on record?
**A.** inactive

Tested on: Lepidium sativum
Assay: Stimulation of hypocotyl length of Lepidium sativum at 0.1 mM or 1 mM after 5 days relative to untreated control
Type: functional

**Q.** With C=C1CC[C@H]2[C@H](C)C(=O)O[C@@H]2[C@@]2(O)C(=C)[C@H](O)C[C@@]12O as the molecule, how does the Activity read?
**A.** <20%

Tested on: Triticum aestivum
Assay: Stimulation of hypocotyl length of Triticum aestivum cv. Cortex (wheat) at 0.1 mM or 1 mM after 5 days relative to untreated control
Type: functional
In short: as §2

**Q.** C=C1CC[C@H]2[C@H](C)C(=O)O[C@@H]2[C@@]2(O)C(=C)[C@H](O)C[C@@]12O was tested. Which Activity did it give?
**A.** inactive

Tested on: Solanum lycopersicum
Assay: Stimulation of root length of Solanum lycopersicum cv. Tres Cantos (tomato) at 0.1 mM or 1 mM after 5 days relative to untreated control
Type: functional
In short: as §1

**Q.** With C=C1CC[C@H]2[C@H](C)C(=O)O[C@@H]2[C@@]2(O)C(=C)[C@H](O)C[C@@]12O as the molecule, how does the Activity read?
**A.** inactive

Tested on: Lactuca sativa
Assay: Inhibition of germination of Lactuca sativa cv. Roman (lettuce) at 0.1 mM or 1 mM after 5 days relative to untreated control
Type: functional
In short: as §1

**Q.** With C=C1CC[C@H]2[C@H](C)C(=O)O[C@@H]2[C@@]2(O)C(=C)[C@H](O)C[C@@]12O as the molecule, how does the “inhibition (INH)” value read?
**A.** 20%

Tested on: Lactuca sativa
Assay: Stimulation of hypocotyl length of Lactuca sativa cv. Roman (lettuce) at 0.1 mM or 1 mM after 5 days relative to untreated control
Type: functional
In short: as §1

**Q.** Which Activity does the source give for C=C1CC[C@H]2[C@H](C)C(=O)O[C@@H]2[C@@]2(O)C(=C)[C@H](O)C[C@@]12O here?
**A.** >40%

Tested on: Allium cepa
Assay: Stimulation of root length of Allium cepa cv. Valenciana (onion) at 0.1 mM or 1 mM after 7 days relative to untreated control

**Q.** For C=C1CC[C@H]2[C@H](C)C(=O)O[C@@H]2[C@@]2(O)C(=C)[C@H](O)C[C@@]12O, which Activity is on record?
**A.** inactive

Tested on: Lepidium sativum
Assay: Inhibition of germination of Lepidium sativum at 0.1 mM or 1 mM after 4 days relative to untreated control

**Q.** How did the Activity turn out when C=C1CC[C@H]2[C@H](C)C(=O)O[C@@H]2[C@@]2(O)C(=C)[C@H](O)C[C@@]12O was run?
**A.** inactive

**Q.** And the inhibition?
**A.** inactive

Tested on: Lactuca sativa
Assay: Stimulation of germination of Lactuca sativa cv. Roman (lettuce) at 0.1 mM or 1 mM after 5 days relative to untreated control
Type: functional
In short: as §1

**Q.** With C=C1CC[C@H]2[C@H](C)C(=O)O[C@@H]2[C@@]2(O)C(=C)[C@H](O)C[C@@]12O as the molecule, how does the Activity read?
**A.** 20%

Tested on: Solanum lycopersicum
Assay: Inhibition of hypocotyl length of Solanum lycopersicum cv. Tres Cantos (tomato) at 0.1 mM or 1 mM after 5 days relative to untreated control
Type: functional
In short: as §1

**Q.** With C=C1CC[C@H]2[C@H](C)C(=O)O[C@@H]2[C@@]2(O)C(=C)[C@H](O)C[C@@]12O as the molecule, how does the inhibition read?
**A.** inactive

Tested on: Triticum aestivum
Assay: Inhibition of hypocotyl length of Triticum aestivum cv. Cortex (wheat) at 0.1 mM or 1 mM after 5 days relative to untreated control
Type: functional
In short: as §2

**Q.** How did the inhibition turn out when C=C1CC[C@H]2[C@H](C)C(=O)O[C@@H]2[C@@]2(O)C(=C)[C@H](O)C[C@@]12O was run?
**A.** inactive

Tested on: Solanum lycopersicum
Assay: Stimulation of hypocotyl length of Solanum lycopersicum cv. Tres Cantos (tomato) at 0.1 mM or 1 mM after 5 days relative to untreated control
Type: functional
In short: as §1

**Q.** How did the Activity turn out when C=C1CC[C@H]2[C@H](C)C(=O)O[C@@H]2[C@@]2(O)C(=C)[C@H](O)C[C@@]12O was run?
**A.** inactive

Tested on: Allium cepa
Assay: Stimulation of germination of Allium cepa cv. Valenciana (onion) at 0.1 mM or 1 mM after 5 days relative to untreated control
Type: functional

**Q.** Which Activity does the source give for C=C1CC[C@H]2[C@H](C)C(=O)O[C@@H]2[C@@]2(O)C(=C)[C@H](O)C[C@@]12O here?
**A.** inactive
